# System: not listed separately
# Assay: Half life in Dunkin-Hartley guinea pig plasma at 5 mM by HPLC analysis
# Type: ADME, cell-free, Cavia porcellus
# Conditions: 5000 µM
# In short: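 Pooled plasma from female Dunkin Hartley guinea pigs was pre-warmed 2 min at 37 °C, then prodrug was added from a 5.0 mM stock. Runs were in triplicate. Aliquots were taken at 0, 2.5, 5, 10, 15 and 30 min, quenched with an equal volume of acetonitrile, filtered and analysed by reversed-phase HPLC at 300 nm for half-life.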
row,Compound,t1/2 [min]
1,C[C@@H](O)[C@H]1C(=O)N2C(C(=O)OCOC(=O)O[C@@H]3CCCCc4ccccc43)=C(S[C@@H]3CN[C@H](C(=O)N(C)C)C3)[C@H](C)[C@H]12,0.9

# System: not listed separately
# Assay: Chemical stability of the compound in simulated gastric fluid assessed as compound remaining at 10 uM after 60 mins at pH 1.2
# Type: physicochemical
# Conditions: read-out: Stability
row,Compound,"remaining at 1 h, 10 µM [%]"
1,C[C@@H](O)[C@H]1C(=O)N2C(C(=O)O)=C([C@H]3CCCO3)S[C@H]12 [FAROPENEM],70
2,Nc1nc(/C(=C/CC(=O)O)C(=O)N[C@@H]2C(=O)N3C(C(=O)O)=CCS[C@H]23)cs1 [CEFTIBUTEN],94

# System: not listed separately
# Assay: Half life in HEPES buffer at 100 uM at pH 7.4 by HPLC analysis
# Type: physicochemical
# Conditions: pH 7.4, 100 µM
# In short: (§1)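 Meropenem or prodrug at 100 µM final (from a 5.0 mM DMSO stock) incubated at 37 °C in triplicate in simulated gastric fluid pH 1.2, 100 mM MES pH 6.0, or pH 7.4 buffer, after 2 min buffer pre-warming. Aliquots taken at 0–120 min and injected directly onto reversed-phase HPLC with UV at 300 nm. Half-life, % prodrug remaining at 120 min, or species concentration over time was reported.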
row,Compound,t1/2 [min]
1,CC(=O)N1C[C@@H](SC2=C(C(=O)OCOC(=O)O[C@H]3CCCCc4ccccc43)N3C(=O)[C@H]([C@@H](C)O)[C@H]3[C@H]2C)C[C@H]1C(=O)N(C)C,28
2,C[C@@H](O)[C@H]1C(=O)N2C(C(=O)OCOC(=O)O[C@H]3CCc4ccccc43)=C(S[C@@H]3CN[C@H](C(=O)N(C)C)C3)[C@H](C)[C@H]12,< 1
3,C[C@@H](O)[C@H]1C(=O)N2C(C(=O)OCOC(=O)O[C@@H]3CCCCc4ccccc43)=C(S[C@@H]3CN[C@H](C(=O)N(C)C)C3)[C@H](C)[C@H]12,27
4,C[C@@H](O)[C@H]1C(=O)N2C(C(=O)OCOC(=O)O[C@H]3CCCc4ccccc43)=C(S[C@@H]3CN[C@H](C(=O)N(C)C)C3)[C@H](C)[C@H]12,1.4
5,C[C@@H](O)[C@H]1C(=O)N2C(C(=O)OCOC(=O)O[C@@H]3CCCc4ccccc43)=C(S[C@@H]3CN[C@H](C(=O)N(C)C)C3)[C@H](C)[C@H]12,1.5
6,CC(OC(=O)O[C@H]1CCCCc2ccccc21)OC(=O)C1=C(S[C@@H]2CN[C@H](C(=O)N(C)C)C2)[C@H](C)[C@@H]2[C@@H]([C@@H](C)O)C(=O)N12 (mixture of isomers),64

# System: Plasma
# Assay: Half life in human plasma at 5 mM by HPLC analysis
# Type: ADME, cell-free
# Conditions: 5000 µM
row,Compound,t1/2 [min]
1,C[C@@H](O)[C@H]1C(=O)N2C(C(=O)OCOC(=O)O[C@@H]3CCCCc4ccccc43)=C(S[C@@H]3CN[C@H](C(=O)N(C)C)C3)[C@H](C)[C@H]12,34

# System: not listed separately
# Assay: Half life in MES buffer at 100 uM at pH 6 by HPLC analysis
# Type: physicochemical
# Conditions: pH 6, 100 µM
# In short: as §1
row,Compound,t1/2 [min]
1,CC(=O)N1C[C@@H](SC2=C(C(=O)OCOC(=O)O[C@H]3CCCCc4ccccc43)N3C(=O)[C@H]([C@@H](C)O)[C@H]3[C@H]2C)C[C@H]1C(=O)N(C)C,28
2,C[C@@H](O)[C@H]1C(=O)N2C(C(=O)OCOC(=O)O[C@H]3CCCc4ccccc43)=C(S[C@@H]3CN[C@H](C(=O)N(C)C)C3)[C@H](C)[C@H]12,0.9
3,C[C@@H](O)[C@H]1C(=O)N2C(C(=O)OCOC(=O)O[C@@H]3CCCc4ccccc43)=C(S[C@@H]3CN[C@H](C(=O)N(C)C)C3)[C@H](C)[C@H]12,0.96
4,CC(OC(=O)O[C@H]1CCCCc2ccccc21)OC(=O)C1=C(S[C@@H]2CN[C@H](C(=O)N(C)C)C2)[C@H](C)[C@@H]2[C@@H]([C@@H](C)O)C(=O)N12 (mixture of isomers),80

# System: not listed separately
# Assay: Half life in simulated gastric fluid at 100 uM at pH 1.2 by HPLC analysis
# Type: physicochemical
# Conditions: simulated gi fluid, pH 1.2, 100 µM
# In short: as §1
row,Compound,t1/2 [min]
1,CC(=O)N1C[C@@H](SC2=C(C(=O)OCOC(=O)O[C@H]3CCCCc4ccccc43)N3C(=O)[C@H]([C@@H](C)O)[C@H]3[C@H]2C)C[C@H]1C(=O)N(C)C,7
2,C[C@@H](O)[C@H]1C(=O)N2C(C(=O)OCOC(=O)O[C@@H]3CCCCc4ccccc43)=C(S[C@@H]3CN[C@H](C(=O)N(C)C)C3)[C@H](C)[C@H]12,11
3,CC(OC(=O)O[C@H]1CCCCc2ccccc21)OC(=O)C1=C(S[C@@H]2CN[C@H](C(=O)N(C)C)C2)[C@H](C)[C@@H]2[C@@H]([C@@H](C)O)C(=O)N12 (mixture of isomers),18
